Data taken from ChEMBL document CHEMBL2021876, “New pyridobenzoxazepine derivatives derived from 5-(4-methylpiperazin-1-yl)-8-chloro-pyrido[2,3-b][1,5]benzoxazepine (JL13): chemical synthesis and pharmacological evaluation” (J Med Chem, 2012).

What was measured:
[1] = test system: Hippocampus; experiment: In vivo displacement of [3H]Ketanserin from 5HT2A receptor in Sprague-Dawley rat hippocampus CA1 region at 13.75 mg/kg, ip qd for 28 days by autoradiography relative to control; assay type: functional; conditions: route intraperitoneal
In short: (§1)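 Rats (male Sprague-Dawley, N = 8/group) given daily ip injections for 28 days versus vehicle. Brain sections preincubated 1 h RT in 50 mM Tris-HCl pH 7.7, then 1 h RT with 3.0 nM [3H]ketanserin plus 1 μM prazosin and 100 nM tetrabenazine. Nonspecific: 1 μM methysergide. Washes 2 × 30 min ice-cold. Readout fmol/mg tissue as % of control, mean ± SEM.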

[2] = target: Serotonin 1a (5-HT1a) receptor/Adrenergic receptor alpha-1 (Rattus norvegicus) (UniProt P15823+P23944+P43140+P19327); experiment: In vivo displacement of [3H]8-OH-DPAT from 5HT1A receptor in Sprague-Dawley rat medial-prefrontal cortex at 13.75 mg/kg, ip qd for 28 days by autoradiography relative to control; assay type: functional, organism-based; set-up: dose 13.75 mg/kg
In short: (§2)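 Male Sprague-Dawley rats (200−225 g, N = 8/group) dosed ip once daily for 28 days, vehicle controls, decapitated; 10 μm frozen coronal sections. Preincubation 1 h RT in 50 mM Tris-HCl pH 7.6, 0.1% ascorbic acid, 4 mM CaCl2, 10 μM pargyline; then 1 h RT with 2.0 nM [3H]8-OH-DPAT. Nonspecific: 1 μM 5-HT. Saturating conditions; binding in fmol/mg tissue, % of control, mean ± SEM.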

[3] = target: D(2) dopamine receptor (Rattus norvegicus) (UniProt P61169); experiment: In vivo displacement of [3H]Nemonapride from dopamine D2 receptor in Sprague-Dawley rat entorhinal cortex at 13.75 mg/kg, ip qd for 28 days by autoradiography relative to control; assay type: functional, organism-based; set-up: dose 13.75 mg/kg
In short: (§3)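 Male Sprague-Dawley rats, N = 8/group, daily ip dosing for 28 days with vehicle controls; cryostat sections (10 μm) preincubated 1 h RT. Incubation 1 h RT in 50 mM Tris-HCl pH 7.4, 120 mM NaCl, 5 mM KCl, 2 mM CaCl2, 1 mM MgCl2 with 1 nM [3H]nemonapride, 0.5 μM DTG, 0.1 μM pindolol. Nonspecific: 10 μM S(−)-sulpiride. Values fmol/mg tissue, % of control.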

[4] = target: T1, D(4) dopamine receptor (Homo sapiens) (UniProt P21917); experiment: Displacement of [3H]-YM09151-2 from human cloned dopamine D4 receptor expressed in insect Sf9 cells at 10^-6 M after 60 mins by liquid scintillation counting
T1 sequence (whole entry): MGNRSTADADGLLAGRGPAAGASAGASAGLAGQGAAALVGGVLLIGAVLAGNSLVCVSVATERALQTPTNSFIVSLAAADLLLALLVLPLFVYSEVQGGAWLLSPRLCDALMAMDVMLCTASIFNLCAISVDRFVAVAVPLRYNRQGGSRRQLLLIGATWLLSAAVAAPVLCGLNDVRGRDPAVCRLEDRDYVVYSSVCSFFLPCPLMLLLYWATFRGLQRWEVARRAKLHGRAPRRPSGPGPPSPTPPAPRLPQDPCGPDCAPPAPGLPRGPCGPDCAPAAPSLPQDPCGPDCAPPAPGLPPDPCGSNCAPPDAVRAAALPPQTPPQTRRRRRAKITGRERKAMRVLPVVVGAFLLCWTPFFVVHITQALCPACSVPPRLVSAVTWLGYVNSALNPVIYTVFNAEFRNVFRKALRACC

[5] = In vivo displacement of [3H]Nemonapride from dopamine D4 receptor in Sprague-Dawley rat dorsolateral frontal cortex at 13.75 mg/kg, ip qd for 28 days by autoradiography relative to control; assay type: functional; conditions: route intraperitoneal
[6] = target: 5-hydroxytryptamine receptor 2A (Homo sapiens, UniProt P28223); experiment: Displacement of [3H]ketanserin from human recombinant 5HT2A receptor expressed in CHO cells after 60 mins by liquid scintillation counting; assay type: cell-based
[7] = test system: Hippocampus; experiment: In vivo displacement of [3H]8-OH-DPAT from 5HT1A receptor in Sprague-Dawley rat hippocampus CA3 region at 13.75 mg/kg, ip qd for 28 days by autoradiography relative to control; assay type: functional; conditions: route intraperitoneal; in short: as §2
[8] = test system: Hippocampus; experiment: In vivo displacement of [3H]8-OH-DPAT from 5HT1A receptor in Sprague-Dawley rat hippocampus CA1 region at 13.75 mg/kg, ip qd for 28 days by autoradiography relative to control; assay type: functional; conditions: route intraperitoneal; in short: as §2
[9] = test system: Hippocampus; experiment: In vivo displacement of [3H]Nemonapride from dopamine D4 receptor in Sprague-Dawley rat hippocampus at 13.75 mg/kg, ip qd for 28 days by autoradiography relative to control; assay type: functional; conditions: route intraperitoneal
[10] = Lipophilicity, log K of the compound in IAM-PC-DD2 HPLC column by UV method; assay type: physicochemical; conditions: artificial membrane
[11] = target: D(2) dopamine receptor (Rattus norvegicus) (UniProt P61169); experiment: In vivo displacement of [3H]Nemonapride from dopamine D2 receptor in Sprague-Dawley rat medial-prefrontal cortex at 13.75 mg/kg, ip qd for 28 days by autoradiography relative to control; assay type: functional, organism-based; set-up: dose 13.75 mg/kg; in short: as §3
[12] = target: T2, 5-hydroxytryptamine receptor 1A (Homo sapiens, UniProt P08908); experiment: Displacement of [3H]8-OH-DPAT from human recombinant 5HT1A receptor expressed in CHO cells after 60 mins by liquid scintillation counting; assay type: cell-based
T2 sequence (P08908 whole entry): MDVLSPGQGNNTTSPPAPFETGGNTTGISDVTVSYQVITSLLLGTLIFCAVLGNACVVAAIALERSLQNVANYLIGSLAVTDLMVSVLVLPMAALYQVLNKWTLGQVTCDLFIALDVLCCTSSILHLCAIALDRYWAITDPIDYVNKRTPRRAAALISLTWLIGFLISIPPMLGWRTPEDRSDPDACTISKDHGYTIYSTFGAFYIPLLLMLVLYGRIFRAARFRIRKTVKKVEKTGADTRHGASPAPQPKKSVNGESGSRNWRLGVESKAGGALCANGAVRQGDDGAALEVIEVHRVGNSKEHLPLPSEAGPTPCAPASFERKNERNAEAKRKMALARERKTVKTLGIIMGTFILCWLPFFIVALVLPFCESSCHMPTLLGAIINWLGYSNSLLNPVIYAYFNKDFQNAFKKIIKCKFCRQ

[13] = In vivo displacement of [3H]Ketanserin from 5HT2A receptor in Sprague-Dawley rat medial-prefrontal cortex at 13.75 mg/kg, ip qd for 28 days by autoradiography relative to control; assay type: functional; conditions: route intraperitoneal; in short: as §1
[14] = test system: Caudate-putamen; experiment: In vivo displacement of [3H]8-OH-DPAT from 5HT1A receptor in Sprague-Dawley rat medial part of caudate putamen at 13.75 mg/kg, ip qd for 28 days by autoradiography relative to control; assay type: functional; conditions: route intraperitoneal; in short: as §2
[15] = In vivo displacement of [3H]Nemonapride from dopamine D4 receptor in Sprague-Dawley rat nucleus accumbens at 13.75 mg/kg, ip qd for 28 days by autoradiography relative to control; assay type: functional; conditions: route intraperitoneal
[16] = In vivo displacement of [3H]Ketanserin from 5HT2A receptor in Sprague-Dawley rat entorhinal cortex at 13.75 mg/kg, ip qd for 28 days by autoradiography relative to control; assay type: functional; conditions: route intraperitoneal; in short: as §1

Sequence of D(2) dopamine receptor (Rattus norvegicus) (P61169 whole entry): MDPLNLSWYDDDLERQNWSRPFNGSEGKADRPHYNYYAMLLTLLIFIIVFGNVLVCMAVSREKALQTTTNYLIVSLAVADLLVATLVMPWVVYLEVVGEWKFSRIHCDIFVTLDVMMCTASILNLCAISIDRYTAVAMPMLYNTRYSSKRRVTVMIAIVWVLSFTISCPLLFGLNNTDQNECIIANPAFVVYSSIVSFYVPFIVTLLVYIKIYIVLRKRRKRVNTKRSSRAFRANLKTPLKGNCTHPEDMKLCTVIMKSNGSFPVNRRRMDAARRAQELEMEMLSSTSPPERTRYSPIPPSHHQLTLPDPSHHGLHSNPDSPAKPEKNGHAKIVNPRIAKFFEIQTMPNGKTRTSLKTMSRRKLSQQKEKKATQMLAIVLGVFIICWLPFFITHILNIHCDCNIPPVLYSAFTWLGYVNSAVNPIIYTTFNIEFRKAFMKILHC
Sequence of 5-hydroxytryptamine receptor 2A (P28223 whole entry): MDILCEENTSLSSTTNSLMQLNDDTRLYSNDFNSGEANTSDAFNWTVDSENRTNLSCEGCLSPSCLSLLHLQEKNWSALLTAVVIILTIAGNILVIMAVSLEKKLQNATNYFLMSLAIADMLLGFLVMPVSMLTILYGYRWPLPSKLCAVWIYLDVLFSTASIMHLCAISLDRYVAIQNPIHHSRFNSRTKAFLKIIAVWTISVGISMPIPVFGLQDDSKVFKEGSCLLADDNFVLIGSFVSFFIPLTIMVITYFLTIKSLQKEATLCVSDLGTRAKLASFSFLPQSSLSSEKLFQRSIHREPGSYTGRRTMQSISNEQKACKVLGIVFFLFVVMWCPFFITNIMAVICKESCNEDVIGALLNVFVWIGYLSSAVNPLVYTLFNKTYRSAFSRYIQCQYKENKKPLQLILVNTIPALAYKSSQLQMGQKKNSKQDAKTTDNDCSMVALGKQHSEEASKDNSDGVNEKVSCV

With `Clc1ccc2c(c1)N=C(N1CCNCC1)c1cccnc1O2` the inhibition in vivo at 13.75 mg/kg [1] was 96%, the inhibition [2] was 137% and the inhibition [3] was 96%. It also gave an inhibition [4] of 28%, an inhibition in vivo at 13.75 mg/kg [5] of 108% and a Ki [6] of 131 nM. It also gave an inhibition in vivo at 13.75 mg/kg [7] of 105%, an inhibition in vivo at 13.75 mg/kg [8] of 95% and an inhibition in vivo at 13.75 mg/kg [9] of 117%. The “log K” value [10] was 2.68, the inhibition [11] was 141% and the Ki [12] was 375 nM. The inhibition in vivo at 13.75 mg/kg [13] was 56%, the inhibition in vivo at 13.75 mg/kg [14] was 87% and the inhibition in vivo at 13.75 mg/kg [15] was 178%. It also gave an inhibition in vivo at 13.75 mg/kg [16] of 90%.
